Source: the M2OR odorant receptor database

What was measured:
Details in all cases: stereoisomer not certain
UniProt A2ATE5 = target: T1, UniProt A2ATE5
T1 sequence (whole entry): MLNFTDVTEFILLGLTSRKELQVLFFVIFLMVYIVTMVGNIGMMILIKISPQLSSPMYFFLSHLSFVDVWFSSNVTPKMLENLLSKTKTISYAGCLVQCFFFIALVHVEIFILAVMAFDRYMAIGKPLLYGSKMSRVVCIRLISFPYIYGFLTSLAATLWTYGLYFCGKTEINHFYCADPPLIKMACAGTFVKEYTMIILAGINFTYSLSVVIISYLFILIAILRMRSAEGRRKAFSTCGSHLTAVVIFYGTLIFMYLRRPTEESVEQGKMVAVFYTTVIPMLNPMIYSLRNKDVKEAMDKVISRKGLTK
Procedure, shortened: (§1)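 Whether a receptor–molecule pair is responsive (active) rests on the original authors' judgment that its measured signal was statistically different from baseline. Pairs without that judgment are non-responsive (inactive). Sources used varied assay methods, commonly transient luciferase assays in mammalian cell lines.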

UniProt A2AVB0 = target: T2, UniProt A2AVB0
T2 sequence (whole entry): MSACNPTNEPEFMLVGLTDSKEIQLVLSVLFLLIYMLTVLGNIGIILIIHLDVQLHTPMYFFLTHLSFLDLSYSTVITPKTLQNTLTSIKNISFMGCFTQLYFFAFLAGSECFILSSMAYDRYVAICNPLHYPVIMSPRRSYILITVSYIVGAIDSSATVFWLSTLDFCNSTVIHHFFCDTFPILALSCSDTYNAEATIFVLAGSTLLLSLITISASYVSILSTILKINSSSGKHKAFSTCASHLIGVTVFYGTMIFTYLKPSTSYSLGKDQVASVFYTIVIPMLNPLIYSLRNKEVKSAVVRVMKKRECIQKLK
Procedure, shortened: as §1

UniProt E9PVX1 = target: T3, UniProt E9PVX1
T3 sequence (whole entry): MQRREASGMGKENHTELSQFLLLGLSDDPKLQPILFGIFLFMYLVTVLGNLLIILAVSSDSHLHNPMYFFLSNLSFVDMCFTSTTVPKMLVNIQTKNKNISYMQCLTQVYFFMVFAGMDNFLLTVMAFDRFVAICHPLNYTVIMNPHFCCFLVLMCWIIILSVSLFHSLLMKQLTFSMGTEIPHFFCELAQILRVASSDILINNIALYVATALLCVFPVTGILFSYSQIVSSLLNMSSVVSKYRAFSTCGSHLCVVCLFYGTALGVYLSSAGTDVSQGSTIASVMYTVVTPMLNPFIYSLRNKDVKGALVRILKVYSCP
Procedure, shortened: as §1

UniProt E9PZ66 = target: T4, UniProt E9PZ66
T4 sequence (whole entry): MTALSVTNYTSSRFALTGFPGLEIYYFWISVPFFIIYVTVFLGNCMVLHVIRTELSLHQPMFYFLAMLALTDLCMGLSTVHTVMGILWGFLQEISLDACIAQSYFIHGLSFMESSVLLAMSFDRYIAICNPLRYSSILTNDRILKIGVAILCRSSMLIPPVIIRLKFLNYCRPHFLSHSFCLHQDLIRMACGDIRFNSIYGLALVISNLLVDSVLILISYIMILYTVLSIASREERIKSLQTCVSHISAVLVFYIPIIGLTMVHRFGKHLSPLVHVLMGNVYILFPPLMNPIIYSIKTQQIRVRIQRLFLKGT
Procedure, shortened: as §1

UniProt E9Q4X7 = target: T5, UniProt E9Q4X7
T5 sequence (whole entry): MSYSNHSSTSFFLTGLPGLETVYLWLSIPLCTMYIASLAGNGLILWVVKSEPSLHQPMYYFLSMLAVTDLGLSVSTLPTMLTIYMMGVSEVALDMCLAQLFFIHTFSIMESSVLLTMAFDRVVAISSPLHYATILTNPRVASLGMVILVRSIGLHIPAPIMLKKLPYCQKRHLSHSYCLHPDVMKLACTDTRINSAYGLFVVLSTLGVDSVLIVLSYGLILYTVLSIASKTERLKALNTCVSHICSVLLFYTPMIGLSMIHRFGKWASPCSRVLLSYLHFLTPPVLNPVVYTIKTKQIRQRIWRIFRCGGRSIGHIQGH
Procedure, shortened: as §1

UniProt E9Q546 = target: T6, UniProt E9Q546
T6 sequence (whole entry): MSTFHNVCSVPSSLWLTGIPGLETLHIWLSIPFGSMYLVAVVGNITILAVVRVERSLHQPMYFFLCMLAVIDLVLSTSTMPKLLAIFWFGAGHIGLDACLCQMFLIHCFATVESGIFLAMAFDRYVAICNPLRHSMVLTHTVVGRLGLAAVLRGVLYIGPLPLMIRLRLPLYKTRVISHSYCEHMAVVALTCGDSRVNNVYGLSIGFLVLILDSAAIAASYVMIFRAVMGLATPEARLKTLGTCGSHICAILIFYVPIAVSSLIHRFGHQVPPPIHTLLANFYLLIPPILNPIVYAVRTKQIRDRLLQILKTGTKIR
Procedure, shortened: as §1

UniProt E9Q6Z7 = target: T7, UniProt E9Q6Z7
T7 sequence (whole entry): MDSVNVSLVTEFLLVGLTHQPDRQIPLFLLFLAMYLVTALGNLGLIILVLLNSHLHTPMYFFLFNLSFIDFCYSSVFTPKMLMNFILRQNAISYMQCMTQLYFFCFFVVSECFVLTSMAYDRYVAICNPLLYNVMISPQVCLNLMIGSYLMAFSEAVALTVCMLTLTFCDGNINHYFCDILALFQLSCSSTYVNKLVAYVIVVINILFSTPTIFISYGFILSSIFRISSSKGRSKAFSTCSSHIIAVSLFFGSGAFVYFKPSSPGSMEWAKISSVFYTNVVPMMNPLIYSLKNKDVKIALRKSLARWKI
Procedure, shortened: as §1

UniProt A2AVB5 = target: T8, UniProt A2AVB5
T8 sequence (whole entry): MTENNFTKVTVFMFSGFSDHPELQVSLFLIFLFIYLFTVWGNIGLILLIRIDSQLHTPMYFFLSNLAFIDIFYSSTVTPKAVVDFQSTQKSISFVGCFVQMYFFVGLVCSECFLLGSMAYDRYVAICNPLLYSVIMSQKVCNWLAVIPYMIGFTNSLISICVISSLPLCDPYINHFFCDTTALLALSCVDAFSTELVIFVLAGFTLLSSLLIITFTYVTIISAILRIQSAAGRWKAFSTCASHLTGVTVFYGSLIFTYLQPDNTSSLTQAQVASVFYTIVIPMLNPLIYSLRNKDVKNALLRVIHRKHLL
Procedure, shortened: as §1

UniProt B2RVX8 = target: T9, UniProt B2RVX8
T9 sequence (whole entry): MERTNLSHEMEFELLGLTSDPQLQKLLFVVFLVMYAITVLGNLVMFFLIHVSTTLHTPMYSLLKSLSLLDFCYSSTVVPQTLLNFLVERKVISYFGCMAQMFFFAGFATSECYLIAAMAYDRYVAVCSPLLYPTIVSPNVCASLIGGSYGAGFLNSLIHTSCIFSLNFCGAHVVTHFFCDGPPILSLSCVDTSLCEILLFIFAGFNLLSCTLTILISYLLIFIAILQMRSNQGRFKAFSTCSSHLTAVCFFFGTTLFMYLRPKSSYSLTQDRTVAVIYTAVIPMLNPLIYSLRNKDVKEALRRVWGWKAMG
Procedure, shortened: as §1

UniProt K7N609 = target: T10, UniProt K7N609
T10 sequence (whole entry): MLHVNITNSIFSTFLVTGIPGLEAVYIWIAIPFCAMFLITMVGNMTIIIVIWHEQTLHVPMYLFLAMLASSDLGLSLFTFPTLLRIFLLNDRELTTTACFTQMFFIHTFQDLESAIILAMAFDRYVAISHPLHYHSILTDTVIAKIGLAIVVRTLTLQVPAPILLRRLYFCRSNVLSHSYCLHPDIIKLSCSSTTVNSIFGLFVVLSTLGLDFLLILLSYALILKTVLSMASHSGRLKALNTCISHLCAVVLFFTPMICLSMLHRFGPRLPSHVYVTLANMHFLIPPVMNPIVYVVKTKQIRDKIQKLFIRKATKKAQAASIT
Procedure, shortened: as §1

Measured: odorant receptor agonist call;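 further: active if original authors judged signal statistically different from baseline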

CCCCCCC(C=O)=Cc1ccccc1
not listed: UniProt A2AVB5 | UniProt B2RVX8 | UniProt K7N609
inactive: all other assays above

CCC(C(=O)O)c1ccccc1 (configuration not stated)
inactive: UniProt A2AVB5 | UniProt B2RVX8 | UniProt E9Q546 | UniProt K7N609

CC(=O)OCCc1ccccc1
not listed: UniProt A2AVB5 | UniProt B2RVX8 | UniProt K7N609
inactive: all other assays above

CCc1ccccc1O
not listed: UniProt A2AVB5 | UniProt B2RVX8 | UniProt K7N609
inactive: all other assays above

CC=CC(=O)C1=C(C)CCCC1(C)C
not listed: UniProt A2AVB5 | UniProt B2RVX8 | UniProt K7N609
inactive: all other assays above
